The results in this text go back to ChEMBL document CHEMBL4480454, “Parvifoline Derivatives as Tubulin Polymerization Inhibitors” (J Nat Prod, 2019).

Activity calls are given as the source filed them. The calls are words filed in the database; no cut-off is given here.

Assay [1] is filed under the species Sus scrofa. The assay can be described thus: Inhibition of porcine brain tubulin alpha/beta polymerization at 10 uM measured every minute for 60 mins relative to colchicine. The essentials:
(§1)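 Turbidity assay with porcine brain α,β-tubulin (97%), final 2 mg/mL, in pH 6.9 buffer of 80.0 mM PIPES sesquisodium, 2.0 mM MgCl2, 0.5 mM EGTA and 1.0 mM GTP. Tubulin added at 0 °C to compound in DMSO, then A450 read every minute for 60 min at 37 °C. Time-zero reading subtracted. […] Triplicate; ANOVA with Tukey test.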

Assay [2] is filed under the species Sus scrofa. Description: Inhibition of porcine brain tubulin alpha/beta polymerization at 10 uM measured every minute for 90 mins relative to colchicine.
Assay [3] is filed under the species Sus scrofa. The assay can be described thus: Inhibition of porcine brain tubulin alpha/beta polymerization at 50 uM measured every minute for 60 mins relative to colchicine. In short, it runs like this: as §1
Assay [4] is filed under the species Sus scrofa. The assay can be described thus: Inhibition of porcine brain tubulin alpha/beta polymerization at 50 uM measured every minute for 90 mins relative to colchicine.
For assay [5], the system named is HeLa. The assay can be described thus: Cytotoxicity against human HeLa cells assessed as reduction in cell viability after 72 hrs by SRB assay. Format: functional, cell-based. Background: In SRB staining, fixed cells bind dye roughly in proportion to their protein.
The test system of assay [6] is HCT-116. Description: Cytotoxicity against human HCT116 cells assessed as reduction in cell viability after 72 hrs by SRB assay. Format: functional, cell-based. Conditions: HCT-116, 72 h.
The species entered for assay [7] is Sus scrofa. The assay can be described thus: Competitive inhibition of colchicine binding to porcine brain tubulin alpha/beta polymerization at 10 to 50 uM preincubated for 30 mins followed by 50 uM colchicine addition and measured after 60 mins by fluorescence assay. In short, it runs like this: (§2)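 Porcine brain α,β-tubulin (97%) in general buffer pH 6.9 (80.0 mM PIPES sesquisodium, 2.0 mM MgCl2, 0.5 mM EGTA), no GTP, final 1 mg/mL, added at 0 °C to compound in DMSO (final 10, 20, 50 μM). […] DMSO control included.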

The species named for assay [8] is Sus scrofa. Description: Competitive inhibition of colchicine binding to porcine brain tubulin alpha/beta polymerization at 10 to 50 uM preincubated for 30 mins followed by 5 uM colchicine addition and measured after 60 mins by fluorescence assay. In short, it runs like this:
as §2

For assay [9], the species on record is Sus scrofa. The assay can be described thus: Induction of porcine brain tubulin alpha/beta polymerization at 10 uM measured every minute for 30 mins.

As for `Cc1cc2c(cc1O)[C@H](C)CCC[C@]1(C)O[C@H]21`, the inhibition stood at 30.3% in assay [1], 8.3% in assay [2], 19.3% in assay [3] and 36.9% in assay [4].

Regarding `Cc1cc2c(cc1OC(=O)c1ccccc1)[C@@]1(C)CCC[C@H](C)[C@@H]2O1`, the inhibition in assay [1] was 9.2%; in [2], 2.1%; in assay [3], -3.4%; in assay [4], -5.7%.

For the compound `Cc1cc2c(cc1OC(=O)c1ccccc1)[C@@]1(C)CC[C@H](O1)[C@H](C)C2`, the inhibition in assay [1] amounted to 26.1%; in [3], 76.9%; in assay [4] it was 46.9%.

With `Cc1cc2c(cc1O)[C@@]1(C)CC[C@H](O1)[C@H](C)C2`, the inhibition in assay [1] was found to be 40.2%; in assay [2] it was 43.7%; in [3], 66.3%; in assay [4] it was 67%.

Take `COc1cc2c(c(OC)c1OC)-c1ccc(OC)c(=O)cc1[C@@H](NC(C)=O)CC2` [COLCHICINE]: the half-inhibitory concentration (IC50) in assay [5] is 0.011 µM; in assay [6] it was 0.04 µM.

Consider `C/C1=C/c2cc(C)c(OC(=O)c3ccccc3)cc2[C@H](C)CCC1`, for which the inhibition was 38.7% in assay [1], 35.4% in [2], 86.6% in assay [3] and 106% in assay [4].

In the case of `C/C1=C/CC[C@@H](C)c2cc(O)c(C)cc2C1`, the inhibition in assay [1] was 24.4%; in assay [2] it was 51%; in [3], 54.6%; in [4] it was 66.7%. Besides, the inhibition result in [7] was “Active”. Also, the inhibition entry in [8] was “inactive”. For the same compound, the result in [9] was Active.

Take `Cc1cc2c(cc1OC(=O)c1ccccc1)[C@H](C)CCC[C@]1(C)O[C@H]21`: the inhibition in [1] was found to be 89.9%; in assay [2], 97.9%; in assay [3] it was 51.8%; in assay [4] it was 78.5%. The inhibition result in assay [7] and in assay [8] was “inactive” each time. For the same compound, the results for the half-maximal inhibitory concentration (IC50) in assay [5] and in assay [6] were 3.3 µM and 5 µM, respectively.

As for `C/C1=C/c2cc(C)c(O)cc2[C@H](C)CCC1`, the values for the inhibition in [2] and in assay [4] were 58.1% and 56.2%, respectively.

Turning to `Cc1cc2c(cc1O)[C@H](C)CC[C@@H]1O[C@]1(C)C2`, the inhibition in [1] was 48.7%; in [2] it was 46.9%; in assay [3] it was 33.6%; in assay [4], 44.7%. Besides, the inhibition entry in assay [7] is “Active”. Further, in assay [8], the inhibition entry is “inactive”.

Consider `C/C1=C/CC[C@@H](C)c2cc(OC(=O)c3ccccc3)c(C)cc2C1`, for which the inhibition in [1] is 11.8%; in [2] it was 56.3%; in assay [3] it was 46.2%; in assay [4], 58.9%.

On to `Cc1cc2c(cc1O)[C@@]1(C)CCC[C@H](C)[C@@H]2O1`, for which the inhibition in assay [1] turned out to be 38.7%; in [2], 21.9%; in [3] it was 76.1%; in assay [4], 62.5%.

Turning to `Cc1cc2c(cc1OC(=O)c1ccccc1)[C@H](C)CC[C@@H]1O[C@]1(C)C2`, the inhibition amounted to 30.3% in assay [1], 47.9% in assay [2], 10.9% in assay [3] and 42.2% in [4].

As a reminder, the inhibition is the relative decrease from the control value, in per cent. By IC50 is commonly meant the midpoint of a concentration-inhibition curve.
